Assays:
Canis familiaris [1] = assay: Intravenous gastric antisecretory activity against histamine-stimulated Heidenhain Pouch (HP) dogs at 1 ug/kg; format: functional; conditions: Canis lupus familiaris, Stomach
How it was run: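 Conscious, 18-h-fasted Heidenhain pouch dogs in Pavlov stands, iv 0.15 M NaCl infusion, used at most weekly. Histamine 1.0 mg/h was infused after a 15–30-min basal period. At steady state (about 1 h), a single iv bolus was given in ethanol stock diluted with isoosmotic pH 7.4 phosphate buffer (≤20% ethanol). Acid was titrated to pH 7.0 over 15-min collections; percent inhibition was taken from maximum inhibition of total acid output.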

Canis familiaris [2] = species: Canis familiaris; assay: Oral gastric antisecretory effect in histamine-stimulated Heidenhain Pouch (HP) dogs; format: functional; conditions: Canis lupus familiaris, Stomach, in the assay text read “gastric fistula (GF)” for “Heidenhain Pouch (HP)”
How it was run: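 Conscious gastric fistula dogs, 4–12 per dose, three doses. After a 30-min basal period, drug was given intragastrically via dosing plug and the cannula closed for 30 min. Histamine was then infused at 15 μg/kg per h, with 30-min collections for 4 h. Acid was titrated to pH 7.0. ED50 is the dose giving 50% inhibition of 4-h total acid output. Relative potency and 95% limits came from bioassay analysis.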

Rattus norvegicus = species: Rattus norvegicus; assay: Effect determining the diarrheagenic activity in rats; format: functional
How it was run: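 Adult male Charles River rats (210–230 g), housed singly and fasted 24 h, n = 6–12. Logarithmically graded oral doses were given. Diarrhea was scored all-or-none hourly to 8 h. ED50 and approximate asymptotic 95% confidence limits came from a maximum-likelihood logistic dose–response fit.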

Canis familiaris [3] = species: Canis familiaris; assay: Relative gastric antisecretory effect in histamine-stimulated gastric fistula (GF) dogs; conditions: Canis lupus familiaris, Stomach
[4] = Ratio of ED50 value of diarrheal effect to that of ED50 value of antisecretory effect; format: functional
How it was run: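 Ratio of rat oral diarrheal ED50 at 8 h to intragastric antisecretory ED50 in histamine-stimulated gastric fistula dogs (4-h total acid output).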

`CCCCC(C)(O)C/C=C/[C@H]1[C@H](O)CC(=O)[C@@H]1C/C=C\C/C=C/C(=O)OC` (stereo not given in full) gave an inhibition in vivo at 0.001 mg/kg (Canis familiaris [1]) of 0%.

Molecule `CCCCC(C)(O)C/C=C/[C@H]1[C@H](O)CC(=O)[C@@H]1CC/C=C/C=C/C(=O)OC` (stereo not given in full) has an inhibition in vivo at 0.001 mg/kg (Canis familiaris [1]) of 53%.

Work on `CCCCC(C)(O)C/C=C/[C@H]1[C@H](O)CC(=O)[C@@H]1C/C=C\C=C\CC(=O)OC` (stereo not given in full) yielded an inhibition in vivo at 0.001 mg/kg (Canis familiaris [1]) of 83%, an ED50 (Canis familiaris [2]) of 0.08 µg/kg and an ED50 (Rattus norvegicus) of 570 µg/kg. It also gave a Relative potency (Canis familiaris [3]) of 0.31 and a Ratio [4] of 7120.

`CCCCC(C)(O)C/C=C/[C@H]1[C@H](O)CC(=O)[C@@H]1CC/C=C\CCC(=O)OC` (stereo not given in full) [ENISOPROST] gave an inhibition in vivo at 0.001 mg/kg (Canis familiaris [1]) of 92%, an ED50 (Canis familiaris [2]) of 0.05 µg/kg and an ED50 (Rattus norvegicus) of 62 µg/kg. For the same molecule, the Relative potency (Canis familiaris [3]) was 1 and the Ratio [4] was 1240.

In the case of `CCCCC(C)(O)C/C=C/[C@H]1[C@H](O)CC(=O)[C@@H]1C/C=C/C=C/CC(=O)OC` (stereo not given in full), the inhibition in vivo at 0.001 mg/kg (Canis familiaris [1]) is reported as 21%.

For `CCCCC(C)(O)C/C=C/[C@H]1[C@H](O)CC(=O)[C@@H]1CC/C=C\C=C\C(=O)OC` (stereo not given in full), the inhibition in vivo at 0.001 mg/kg (Canis familiaris [1]) was 41%.

For `CCCCC(C)(O)C/C=C/[C@H]1[C@H](O)CC(=O)[C@@H]1C/C=C/C=C\CC(=O)OC` (stereo not given in full), the inhibition in vivo at 0.001 mg/kg (Canis familiaris [1]) was 96%.

`CCCCC(C)(O)C/C=C/[C@H]1[C@H](O)CC(=O)[C@@H]1C/C=C/C/C=C/C(=O)OC` (stereo not given in full) gave an inhibition in vivo at 0.001 mg/kg (Canis familiaris [1]) of 68%.

Molecule `CCCCC(C)(O)C/C=C/[C@H]1[C@H](O)CC(=O)[C@@H]1CCCCCCC(=O)OC` (stereo not given in full) [MISOPROSTOL] has an inhibition in vivo at 0.001 mg/kg (Canis familiaris [1]) of 79%, an ED50 (Canis familiaris [2]) of 0.28 µg/kg and a Relative potency (Canis familiaris [3]) of 0.08. It also gave a Ratio [4] of 1310.
